Screens (PubChem)
Only some compounds are listed: those with a hit (about 4% of all), similar ones and a draw of the others.
SIRT5 inh: SIRT5 desuccinylase inhibitors, primary screen, biochemical, fluorescence imaging, single point, set 5; NAD-dependent protein deacylase sirtuin-5, mitochondrial (Homo sapiens), Q9NXA8; Purified SirT5, succinyl-peptide AMC, trypsin-coupled fluorescence; inhibition, % at 15 µM; hit rate 1.1% among 330,000; in the data active means inhibition above about 15%; inconclusive means no clear call, values can overlap the other calls
Target sequence (Q9NXA8 whole entry, looked up): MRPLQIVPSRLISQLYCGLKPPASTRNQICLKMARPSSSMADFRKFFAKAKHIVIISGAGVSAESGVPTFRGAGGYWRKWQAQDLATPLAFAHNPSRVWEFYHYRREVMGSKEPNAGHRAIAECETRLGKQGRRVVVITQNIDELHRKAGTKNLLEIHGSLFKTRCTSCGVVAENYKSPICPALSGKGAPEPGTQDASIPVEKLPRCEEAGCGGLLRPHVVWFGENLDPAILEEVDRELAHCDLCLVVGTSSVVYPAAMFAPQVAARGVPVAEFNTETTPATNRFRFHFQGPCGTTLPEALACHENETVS
E-selectin induc: E-selectin induction in HUVECs, primary screen, imaging, HUVEC, immunofluorescence imaging, single point | activation, % at 7.58 µM | P16581 | hit rate 0.37% among 260,000 | normalized: neutral wells 0, TNF-alpha wells 100;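 active means mean E-selectin-positive cell signal at least 10% of the positive control, reached in at least 60% of replicates, without over 20% cell loss; inconclusive means no rule given, readout overlaps actives, possibly toxicity-flagged; inactive means the rest, including those meeting only one limit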
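Test system: HUVEC; input: 3,000 HUVEC/well; measured by: immunofluorescence imaging; read-out: % PE-positive cells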
FGF22 binding: binders of human FGF22 protein, primary screen, FGF22 synaptogenesis inhibitor project, biophysical, thermal shift, single point; Fibroblast growth factor 22 (Homo sapiens), Q9HCT0; recombinant FGF22 thermal shift, SYPRO orange fluorescence; percent of sucrose octasulfate shift, DMSO zero; activity (Tm shift, normalised), % at 9.99 µM; hit rate 1.5% among 340,000; AID 651658, 2012;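 active means mean Tm shift, scaled 0 neutral to 100 positive control, at about 1.3% or above, every replicate too, limit read from the data; inconclusive means no clear call, values can overlap the other calls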
Target sequence (Q9HCT0 whole entry, looked up): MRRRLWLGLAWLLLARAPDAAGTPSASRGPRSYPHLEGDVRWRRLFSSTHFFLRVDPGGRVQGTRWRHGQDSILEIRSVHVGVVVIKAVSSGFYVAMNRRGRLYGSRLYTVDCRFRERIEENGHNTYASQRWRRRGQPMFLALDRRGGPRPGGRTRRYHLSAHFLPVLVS
FN deposition inh: inhibitors of fibronectin matrix deposition, primary screen, AH1F cells, Alexa488-fibronectin fluorescence, plate reader; inhibition, % at 12.6 µM; AH1F fibroblasts, overnight; hit rate 0.086% among 350,000;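 active means mean inhibition across replicates of 30% or more, regardless of how many single replicates reach that level; inconclusive means mean under 30% yet at least half of replicates reach 30%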
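Assay system: AH1F fibroblast monolayer, labelled fibronectin deposition. Amount: 10000 cells per well. Also added: labelled fibronectin 24 nM. Compound: single-point pinned compound. Incubation: cell attachment 1 h, compound and FN exposure overnight. Detection: fluorescence after three HBSS washes, excitation 485 nm, emission 525 nm. Read-out: inhibition of fibronectin deposition signal.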
C2C12 statin: suppressors of statin myotoxicity in C2C12 myotubes, primary screen, cell-based, single point, plate reader | AID 602340, 2012 | hit rate 0.78% among 330,000 | C2C12 myotubes + simvastatin, ATP luminescence, 48 h; scaled: DMSO 0, geranylgeraniol control 100 | rescue of ATP level, % at 7.49 µM;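 active means mean ATP rescue above about 67%, or every replicate alone reaching that limit, limit read from the data, passing the limit was not always enough; inconclusive means no clear call, values can overlap the other calls; inactive means mean under the limit and some replicate under it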;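 further: myotubes were challenged with 10 µM simvastatin during compound exposure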
Ecoli rRNA inh: reduced GFP signal of wild-type E. coli, primary screen, bacterial rRNA inhibitor project, GFP/RFP fluorescence, OD600, single point | E. coli WT GFP vs humanized-ribosome RFP mutants, 24 h; stronger effect = lower value; DMSO median 0, no signal -100 | GFP signal change (wild-type ribosome), % (concentration not given with the values) | hit rate 1.6% among 350,000 | AID 720706, 2013;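 active means significant combined selectivity score with lowered wild-type GFP, culture density cut under 30%, mutant RFP and density less affected; inactive means any of these conditions unmet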
Large screens that a line does not name were inactive.

O=C(NNS(=O)(=O)c1ccc(Br)cc1)C1CCCCC1	FGF22 binding 43 (no result: E-selectin induc)
C[C@H]1CCCCO[C@H](CN(C)C(=O)Nc2ccc(C(F)(F)F)cc2)[C@@H](C)CN([C@@H](C)CO)C(=O)c2cc(NC(=O)c3ccccc3)ccc2O1	none
Cc1noc(C)c1S(=O)(=O)Nc1ccc2c(c1)C(=O)N([C@@H](C)CO)C[C@H](C)[C@@H](CN(C)Cc1ccc(C(F)(F)F)cc1)OCCCC[C@@H](C)O2	SIRT5 inh 24.8 (no result: FN deposition inh, C2C12 statin)
CC(C)OC(=O)N(C)C[C@@H]1OCc2cn(nn2)CCCC(=O)N([C@H](C)CO)C[C@H]1C	SIRT5 inh 26.6 (no result: E-selectin induc, Ecoli rRNA inh)
CC(C)(C)c1ccc(-n2nc(C(N)=O)c(O)cc2=O)cc1	none (no result: SIRT5 inh, E-selectin induc)
O=S(c1ccc2ccccc2c1)c1cnns1 (centres undefined)	C2C12 statin 124.5 (no result: SIRT5 inh, E-selectin induc, FGF22 binding, FN deposition inh, Ecoli rRNA inh)
C[C@H](NC(=O)[C@@H]1[C@@H](CO)[C@@H]2Cn3c(cccc3=O)[C@H]1N2Cc1ccccc1)c1ccccc1	SIRT5 inh 19.0 (no result: FN deposition inh)
C[C@@H](O)C#Cc1ccc([C@@H]2[C@H]3CN(C(=O)c4cccc(F)c4)CCCCN3[C@H]2CO)cc1	SIRT5 inh 23 (no result: FN deposition inh)
CCNC(=O)C[C@H]1C=C[C@@H](NS(=O)(=O)c2ccc(F)cc2)[C@@H](CO)O1	none
O=C(CCc1nnc(CCCc2ccccc2)o1)NCCCC1CCCC1	FGF22 binding 43 (no result: E-selectin induc, FN deposition inh, C2C12 statin)
C[C@@H]1CN([C@@H](C)CO)C(=O)c2c(c3ccccc3n2C)-c2ccccc2CO[C@@H]1CN(C)Cc1ccc(C(=O)O)cc1	none
CCC(=O)N(C)C[C@@H]1Oc2cc(-c3ccccc3OC)ccc2S(=O)(=O)N([C@H](C)CO)C[C@@H]1C	none (no result: FN deposition inh)
S=c1[nH]nc(COc2ccccc2)n1/N=C/c1ccncc1	FGF22 binding 43 (no result: C2C12 statin)
Cc1ccc(C(=O)/C=C/C(=O)c2ccc(C)cc2)cc1	Ecoli rRNA inh -24 (no result: C2C12 statin)
C[C@H](CO)N1C[C@H](C)[C@H](CN(C)S(=O)(=O)c2ccc(Cl)cc2)Oc2ccc(NS(C)(=O)=O)cc2C1=O	none (no result: SIRT5 inh, FGF22 binding, FN deposition inh, C2C12 statin)
C[C@H]1CN([C@@H](C)CO)C(=O)Cc2cc(NS(=O)(=O)c3ccc(F)cc3)ccc2O[C@H]1CN(C)C(=O)Nc1ccc(F)cc1	none (no result: FN deposition inh)
COc1ccc(OC)c2c1C(=O)c1ccccc1C2=O	none (no result: SIRT5 inh, E-selectin induc, FGF22 binding, C2C12 statin, Ecoli rRNA inh)
Cc1nn(C)c(C)c1CNC(=O)Nc1cccc(Cl)c1	FGF22 binding 43 (no result: E-selectin induc, C2C12 statin)
CNC[C@@H]1Oc2ccc(NC(=O)Nc3ccc(F)cc3)cc2CC(=O)N([C@@H](C)CO)C[C@H]1C	none
CCCCN(CCCC)Cc1ccc(C(=O)NNC(=O)Nc2ccc(Cl)cc2)o1	none
COc1ccc(S(=O)(=O)N(C)C[C@H]2Oc3ccc(NC(=O)CCC(F)(F)F)cc3CC(=O)N([C@@H](C)CO)C[C@H]2C)cc1	none (no result: FN deposition inh)
COC(=O)c1sc(C(F)(F)F)c(-c2ccccc2)c1S(=O)(=O)N1CCOCC1	none (no result: E-selectin induc, C2C12 statin, Ecoli rRNA inh)
COc1ccc2cc(CN(Cc3cccnc3)Cc3nnnn3Cc3ccccc3)c(=O)[nH]c2c1	Ecoli rRNA inh -28 (no result: E-selectin induc, FN deposition inh, C2C12 statin)
CS(=O)(=O)c1ccc2nc(NC(=O)c3cc(-c4ccccc4)nn3-c3ccccc3)sc2c1	FGF22 binding 43.3 (no result: E-selectin induc)
CN1CCN(C(=O)C[C@H]2C[C@@H]3c4cc(NC(=O)Cc5ccncc5)ccc4O[C@@H]3[C@@H](CO)O2)CC1	none (no result: FN deposition inh)
COc1ccc(O)c(CN2CCN(C/C=C/c3ccccc3)CC2)c1	none (no result: SIRT5 inh, E-selectin induc, FGF22 binding, FN deposition inh, Ecoli rRNA inh)
COc1ccccc1S(=O)(=O)N1CC[C@@H]2[C@H](CO)Nc3ccc(-c4ccc(F)cc4)cc3[C@@H]21	none
COc1cc(/C=N/NC(=O)c2ccncc2)ccc1OC(=O)c1cccc(Br)c1	none (no result: E-selectin induc, Ecoli rRNA inh)
C/C(CCc1ccccc1)=N\NC(=O)COc1ccccc1C	FGF22 binding 43 (no result: C2C12 statin)
Cc1ccccc1OCc1nnc(SCc2nc3ccccc3c(=O)[nH]2)n1C	none (no result: SIRT5 inh, E-selectin induc, C2C12 statin)
CN(C)C(=O)C[C@H]1C[C@@H]2c3cc(NC(=O)CC4CC4)ccc3O[C@@H]2[C@H](CO)O1	none (no result: FN deposition inh)
Cc1nc(-c2ccc(NC(=O)c3ccccc3Br)cc2)cs1	none (no result: SIRT5 inh, FGF22 binding, C2C12 statin, Ecoli rRNA inh)
C[C@@H]1CN([C@H](C)CO)C(=O)c2cccc(NS(=O)(=O)c3cccs3)c2O[C@H]1CN(C)Cc1ccc(-c2ccccc2)cc1	none (no result: FN deposition inh)
CN1CCN(C(=O)C[C@H]2C[C@H]3c4cc(NC(=O)NC5CCCC5)ccc4O[C@H]3[C@@H](CO)O2)CC1	none
CCN(C(=O)COC(=O)c1cnc(C)cn1)C1CCCCC1	C2C12 statin 135 (no result: SIRT5 inh, E-selectin induc, FGF22 binding, FN deposition inh, Ecoli rRNA inh)
Cc1noc(C)c1NC(=O)N(C)C[C@H]1Oc2ccc(NS(=O)(=O)c3ccccc3)cc2C(=O)N([C@@H](C)CO)C[C@H]1C	none (no result: SIRT5 inh, FN deposition inh)
CCCN(C)C[C@@H]1Oc2cc(C#CC3(O)CCCC3)ccc2S(=O)(=O)N([C@H](C)CO)C[C@@H]1C	SIRT5 inh 6.2 (no result: FN deposition inh)
O=S1(=O)N[C@@H](Cc2ccccc2)COc2cccc(N3CCCCC3)c21	none (no result: C2C12 statin)
O=C(Cn1ccc(=O)[nH]c1=O)Nc1ccc(O)c([N+](=O)[O-])c1	FGF22 binding 43 (no result: SIRT5 inh)
C[C@@H]1CN([C@@H](C)CO)C(=O)Cc2cc(NS(=O)(=O)c3cccs3)ccc2O[C@H]1CN(C)Cc1ccc(C(=O)O)cc1	none (no result: E-selectin induc, FN deposition inh)
CCN(CC)N=Nc1ccc(S(N)(=O)=O)cc1	SIRT5 inh 18 (no result: E-selectin induc, C2C12 statin)
c1ccc2oc(-c3[nH]ncc3CN(Cc3ccncc3)CC3CCCO3)cc2c1 (centres undefined)	none
COc1n[nH]c(C(=O)Nc2nc3ccccc3s2)c1[N+](=O)[O-]	FGF22 binding 44 (no result: E-selectin induc, C2C12 statin)
Cc1ccc(NC(=O)c2cnn(C)c2)cc1[N+](=O)[O-]	none (no result: E-selectin induc, C2C12 statin)
O=C(Cc1ccc(NC(=O)C2CCCN(C(=O)CCc3ccccc3)C2)cc1)Nc1cccc(C(=O)N2CCCC2)c1 (centres undefined)	Ecoli rRNA inh -15.3
O=C(CCC(=O)N1CCN(S(=O)(=O)c2ccc(Cl)cc2)CC1)Nc1ccc(Cl)cc1Cl	FGF22 binding 43.4 (no result: E-selectin induc, Ecoli rRNA inh)
Cc1noc(C)c1NC(=O)Nc1ccc2c(c1)CC(=O)N([C@@H](C)CO)C[C@H](C)[C@@H](CN(C)C(=O)Nc1ccc(F)cc1)O2	E-selectin induc 73 (no result: FN deposition inh)
CCCNC(=O)Nc1ccc2c(c1)C(=O)N(C)C[C@H](OC)[C@H](C)CN(S(C)(=O)=O)[C@@H](C)CO2	none (no result: C2C12 statin)
CC(C)NC(=O)N1[C@H](C(=O)N2CCC(Cc3ccccc3)CC2)[C@@H](CO)[C@@H]2Cn3c(cccc3=O)[C@@H]21	none (no result: FN deposition inh)
